Columns and labels:
SPOP-53BP1 interaction [1] = assay: Co-IP of SPOP-53BP1 interaction in 293T cells with kinase inhibitors and IR; assay type: cell-based; conditions: IR for 1 hour
Outline: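 293T cells (DMEM, 10% FBS) transiently transfected with tagged constructs by lipofection, pretreated with kinase inhibitors (DMSO vehicle), then irradiated and harvested 1 h later. Lysed in BC100 buffer 24 h post-transfection; FLAG-tagged proteins pulled down on anti-FLAG M2 agarose, HA-tagged with anti-HA plus protein A/G beads, overnight at 4°C. Immunoblot on nitrocellulose with ECL detection.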

[2] = system: 53BP1 FFR polyubiquitination; assay: In vivo ubiquitination assay of 53BP1 FFR; assay type: cell-based; conditions: CPT treatment, fig. S2H
SPOP-53BP1 interaction [3] = assay: Co-IP of SPOP-53BP1 interaction after DNA damage; assay type: cell-based; conditions: DNA damage by CPT
BPH1 cells = assay: Karyotype analysis, chromosome breaks; assay type: cell-based; conditions: SPOP F133V-expressing BPH1 cells, CPT 1 μM for 24 hours; largely reversed by 53BP1 co-KO
53BP1 polyubiquitination = assay: In vivo ubiquitination assay of 53BP1; assay type: cell-based; conditions: CPT treatment, fig. S2E
53BP1 = assay: Immunodepletion of PC-3 lysate with 53BP1 antibody; assay type: binding; conditions: IR 4 Gy, 1 hour, immunodepleted five times
Outline: (§1)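 PC-3 cells were grown in RPMI with 10% FBS, irradiated (4 Gy), and lysed 1 h later. Lysate was immunodepleted five times with antibody to L3MBTL1 or to 53BP1, with preimmune sera as control. Read-out was Western blot: SDS-PAGE, transfer to nitrocellulose, blocking in TBS (pH 7.4) with 5% nonfat milk and 0.1% Tween 20, primary antibody overnight at 4°C, secondary 1 h at room temperature.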

L3MBTL1 = assay: Immunodepletion of PC-3 lysate with L3MBTL1 antibody; assay type: binding; conditions: IR 4 Gy, 1 hour, immunodepleted five times
Outline: as §1

[4] = target: SPOP MATH domain (residues 28 to 164) D140G (human, UniProt O43791 28-164, D140G); assay: crystal structure
SPOP MATH domain (residues 28 to 164) D140G, sequence (O43791 28-164 D140G): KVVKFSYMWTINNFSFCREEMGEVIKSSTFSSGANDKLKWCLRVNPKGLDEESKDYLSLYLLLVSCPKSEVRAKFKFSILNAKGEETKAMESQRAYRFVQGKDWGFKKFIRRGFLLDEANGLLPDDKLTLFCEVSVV

Molecule: O=c1cc(-c2cccc3c2Sc2ccccc2S3)oc(N2CCOCC2)c1 [ATM kinase inhibitor]
- effect on SPOP-53BP1 interaction (SPOP-53BP1 interaction [1]): attenuated the SPOP-53BP1 interaction

Molecule: CC[C@@]1(O)C(=O)OCc2c1cc1n(c2=O)Cc2cc3ccccc3nc2-1 [CPT, camptothecin]
- effect on SPOP-increased 53BP1 FFR polyubiquitination [2]: this effect was enhanced by CPT treatment
- effect on SPOP-53BP1 interaction (SPOP-53BP1 interaction [3]): markedly enhanced
- number of intrachromosomal breaks per cell (BPH1 cells): marked increase in the number of intrachromosomal breaks per cell
- effect on SPOP-induced polyubiquitination of 53BP1 (53BP1 polyubiquitination): enhanced SPOP-induced polyubiquitination of 53BP1

Molecule: NPL4: valosin-containing protein/p97 cofactor NPL4
- fraction of NPL4 bound to 53BP1 (53BP1): approximately 10%
- fraction of NPL4 bound to L3MBTL1 (L3MBTL1): approximately 33%

Molecule: PATPTASSSSSTTPT (peptide, UniProt Q12888 1636-1650, looked up) [53BP1 SBM synthetic peptide (residues 1636 to 1650)]
- binding result [4]: binds

— publication PMC8213225 (Science Advances, 2021)
